Measured values from different studies.
Compare with care: the assays were run in different laboratories. Values after ≈ are worked out from the molar mass of the structure shown.

NC(=O)c1cccc(-c2nc(N3CCC(c4ccccn4)C3)c3ccccc3n2)c1 (stereo not drawn) has an IC50 of 9.33 µM (Trypanosoma cruzi; parasite growth, imaging; U2OS; intracellular, amastigote).
CCN1CCc2c(sc(N)c2C(=O)O)C1 has an MIC of > 400 µM (Mycobacterium tuberculosis; microbial growth, resazurin; H37RV).
The MIC of CC1=NN(CNc2c(O)c(S(=O)(=O)O)cc3ccccc23)C(=O)C1=NNn1c(-c2ccccc2)nc2ccccc2c1=O is reported as 41.8 µM (≈ 25 µg/mL) (Monascus purpureus; microbial growth, broth dilution).
c1ccc2c(N3CCCCC3)nc(-c3ccncn3)nc2c1 has an IC50 of 32.4 µM (Trypanosoma cruzi; parasite growth, imaging; U2OS; intracellular, amastigote).
For O=C1NN=C(N=Cc2ccc(O)c(O)c2)C1=NNn1c(-c2ccccc2)nc2ccccc2c1=O, the MIC was 53.5 µM (≈ 25 µg/mL) (Monascus purpureus; microbial growth, broth dilution).
CCCCNC(=O)c1c(N)sc2c1CCN(CC)C2 gave an IC50 of > 300 µM (Mycobacterium tuberculosis; microbial growth, resazurin; H37RV).
O=[N+]([O-])c1ccc(-c2nc3cccc(O)c3[nH]2)o1 gave an MBC of 0.5 µg/mL (Staphylococcus haemolyticus; microbial killing).
For Cc1cc2nc(C(=O)N3CCNCC3)cc(-c3ccccc3Cl)c2c(C)c1-c1ccncc1, the MIC90 was 10 µM (≈ 4.57 µg/mL) (Mycobacterium tuberculosis; microbial growth; H37RV).
For O=C(O)c1cn(C2CC2)c2cc(N3CCNCC3)c(F)cc2c1=O, the MIC was 6.25 µM (≈ 2.07 µg/mL) (Monascus purpureus; microbial growth, broth dilution).
The MIC of COc1ccccc1CNC(=O)c1cc(-c2ccccc2)sc1N is reported as > 200 µM (Mycobacterium tuberculosis; microbial growth, resazurin; H37RV).
CC1=NN(CNC(=O)c2ccccc2)C(=O)C1=NNn1c(-c2ccccc2)nc2ccccc2c1=O has an MIC of 104 µM (≈ 49.8 µg/mL) (Monascus purpureus; microbial growth, broth dilution).
The IC50 of c1ccc(-c2nc(N3CCC(c4ccccn4)C3)c3ccccc3n2)nc1 (stereo not drawn) is reported as 1.2 µM (Trypanosoma cruzi; parasite growth, imaging; U2OS; intracellular, amastigote).
CCOC(=O)c1c(NC(=O)c2c(F)c(F)c(F)c(F)c2F)sc2c1CCCC2 has an IC50 of 13 µM (Mycobacterium tuberculosis; microbial growth, resazurin; H37RV).
With CC(C)(Nc1nc(-c2ccccn2)nc2ccccc12)c1ccccn1 the IC50 was 1.4 µM (Trypanosoma cruzi; parasite growth, imaging; U2OS; intracellular, amastigote).
[H]/N=C(/N)N[C@H]1[C@H](O)[C@@H](O)[C@H](O[C@@H]2O[C@@H](C)[C@](O)(C=O)[C@H]2O[C@@H]2O[C@@H](CO)[C@H](O)[C@@H](O)[C@@H]2NC)[C@@H](N/C(N)=N\[H])[C@@H]1O gave an inhibition zone of 40 mm (Mycobacterium tuberculosis; microbial growth, disc diffusion; ATCC25177; 10 µg/disc, 12 days).
For Cc1ccc2nc(-c3ccc(F)c(F)c3)c(CN3CCN(C4CCCCC4)CC3)n2c1, the EC90 was > 5 µM (Trypanosoma cruzi; parasite growth; TULAHUEN; 6 days, intracellular, amastigote).
c1ccc(CNc2nc(-c3ccccn3)nc3ccccc23)cc1 has an IC50 of 1.4 µM (Trypanosoma cruzi; parasite growth, imaging; U2OS; intracellular, amastigote).
For Cc1cc2nccc(-c3cccnc3)c2c(C)c1-c1ccc(CN2CCOCC2)cc1, the MIC90 was 5 µM (≈ 2.05 µg/mL) (Mycobacterium tuberculosis; microbial growth; H37RV).
CCOC(=O)c1c(NC(=O)c2c(F)c(F)c(F)c(F)c2F)sc2c1CCN(CC)C2 gave an MBC of < 5 µM (Mycobacterium tuberculosis; microbial killing; H37RV; 21 days).
Cn1cc(-c2nc(N3CCC(c4ccccn4)C3)c3ccccc3n2)cn1 (stereo not drawn) gave an IC50 of 2.57 µM (Trypanosoma cruzi; parasite growth, imaging; U2OS; intracellular, amastigote).
COc1ccccc1CNC(=O)c1c(N)sc2c1CCCC2 has an MIC of 316 µM (≈ 100 µg/mL) (Mycobacterium tuberculosis; microbial growth, resazurin; H37RV).
For COc1ccc(Nc2nc(-c3cccs3)nc3ccccc23)cc1, the IC50 was 5.87 µM (Trypanosoma cruzi; parasite growth, imaging; U2OS; intracellular, amastigote).
With CCN1CCc2c(sc(N)c2C(=O)NCc2ccccc2OC)C1 the MIC was > 200 µM (Mycobacterium tuberculosis; microbial growth, resazurin; H37RV).
O=C(N[C@@H](Cc1ccccc1)C(=O)c1nc2ccccc2s1)[C@H](Cc1ccccc1)NC(=O)N1CCOCC1 has an IC50 of 17.5 µM (Trypanosoma cruzi; parasite growth; TULAHUEN; intracellular, amastigote).
